Measurements published in ChEMBL document CHEMBL1131340, “alpha-Substituted malonester amides: tools to define the relationship between ACAT inhibition and adrenal toxicity” (J Med Chem, 1998).
pIC50: −log10 of the molar value.

Tests used:
[1] = target: T1, Sterol O-acyltransferase 1 (Rattus norvegicus, UniProt O70536); assay: In vitro Acyl coenzyme A:cholesterol acyltransferase inhibition in hepatic microsomes isolated from cholesterol-fed rats; parameters: species or system Liver
T1 sequence (O70536 whole entry): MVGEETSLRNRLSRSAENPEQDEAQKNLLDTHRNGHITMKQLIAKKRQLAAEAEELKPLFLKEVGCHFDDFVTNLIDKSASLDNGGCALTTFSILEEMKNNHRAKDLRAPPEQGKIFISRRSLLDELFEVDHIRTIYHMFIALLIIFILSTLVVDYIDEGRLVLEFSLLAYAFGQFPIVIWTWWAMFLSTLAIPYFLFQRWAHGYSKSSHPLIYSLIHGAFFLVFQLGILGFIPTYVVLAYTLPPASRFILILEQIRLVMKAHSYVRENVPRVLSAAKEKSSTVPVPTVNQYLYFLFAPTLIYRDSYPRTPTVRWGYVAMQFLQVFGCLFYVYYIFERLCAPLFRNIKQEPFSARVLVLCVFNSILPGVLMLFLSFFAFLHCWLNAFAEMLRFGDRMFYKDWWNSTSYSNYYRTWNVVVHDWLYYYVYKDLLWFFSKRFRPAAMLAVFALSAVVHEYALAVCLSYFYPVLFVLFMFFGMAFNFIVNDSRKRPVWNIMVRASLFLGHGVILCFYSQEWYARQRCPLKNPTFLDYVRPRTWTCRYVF
Outline: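 Hepatic microsomes from cholesterol-fed rats (LAI screen); ACAT inhibition reported as IC50.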

Rattus norvegicus [2] = assay: Percent change in total cholesterol level in cholic acid (0.5%),cholesterol(1.5%),peanut oil(5.5%) fed rats at 30 mg/kg.; type: functional
Outline: (§1)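 Acute screen (APCC) in male Sprague-Dawley rats, 200–225 g. Compound given orally as a suspension in water with carboxymethylcellulose (1.5%) and Tween-20 (0.2%). Rats then ate a high-fat, high-cholesterol PCC meal (peanut oil 5.5%, cholesterol 1.5%, cholic acid 0.5%). Plasma total cholesterol measured and expressed as percent change from controls.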

Rattus norvegicus [3] = assay: Percent change in total cholesterol level in cholic acid (0.5%),cholesterol(1.5%),peanut oil(5.5%) fed rats at 3 mg/kg.; type: functional; outline: as §1
Rattus norvegicus [4] = assay: Percent of high density lipoprotein cholesterol was in cholesterol fed rat at the dose of 30 mg/kg; type: functional
Rattus norvegicus [5] = assay: Percent of non high density lipoprotein cholesterol measured in cholesterol fed rat at the dose of 30 mg/kg; type: functional
Rattus norvegicus [6] = assay: Percent of high density lipoprotein cholesterol was in cholesterol fed rat at the dose of 10 mg/kg; type: functional
Rattus norvegicus [7] = assay: Percent of non high density lipoprotein cholesterol measured in cholesterol fed rat at the dose of 10 mg/kg; type: functional
Rattus norvegicus [8] = assay: Percent of high density lipoprotein cholesterol was measured in cholesterol fed rat at the dose of 10 mg/kg; type: functional
[9] = target: T2, Acyl-CoA:cholesterol acyltransferase (Oryctolagus cuniculus) (UniProt Q95214); assay: Percent inhibition of cholesterol of ACAT by ABIO bioassay at the dose of 25 mg/kg in rabbits.; type: functional, organism-based; parameters: dose 25 mg/kg
T2 sequence (whole entry): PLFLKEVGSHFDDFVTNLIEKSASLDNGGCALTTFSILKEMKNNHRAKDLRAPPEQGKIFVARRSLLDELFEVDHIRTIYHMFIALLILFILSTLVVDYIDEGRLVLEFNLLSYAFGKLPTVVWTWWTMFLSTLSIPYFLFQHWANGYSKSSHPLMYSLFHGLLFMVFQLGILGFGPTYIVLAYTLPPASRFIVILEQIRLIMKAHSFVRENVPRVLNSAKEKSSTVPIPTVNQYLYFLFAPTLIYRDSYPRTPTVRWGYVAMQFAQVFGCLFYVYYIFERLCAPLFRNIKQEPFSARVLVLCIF
Outline: (§2)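 Oral bioactivity (ABIO) in male New Zealand White rabbits, 1.2–1.5 kg. Compound given at 25 or 50 mg/kg in the daily meal (3% peanut oil, 3% coconut oil). Plasma extracts incubated with rat liver microsomes and ACAT reaction inhibition expressed as relative percent inhibition.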

Rattus norvegicus [10] = assay: Percent of total cholesterol was measured in cholesterol fed rat at the dose of 3 mg/kg
[11] = target: T2, Acyl-CoA:cholesterol acyltransferase (Oryctolagus cuniculus); assay: Percent inhibition of cholesterol of ACAT by ABIO bioassay at the dose of 50 mg/kg in rabbits.; type: functional, organism-based; parameters: dose 50 mg/kg; outline: as §2
Rattus norvegicus [12] = assay: Percent of total cholesterol was measured in cholesterol fed rat at the dose of 30 mg/kg
Oryctolagus cuniculus [13] = assay: Plasma drug levels at the dose of 50 mg/kg in rabbit; type: functional, organism-based; parameters: dose 50 mg/kg
Outline: (§3)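 Male New Zealand White rabbits, 1.2–1.5 kg, dosed at 25 or 50 mg/kg in the daily meal (3% peanut oil, 3% coconut oil). Blood taken predose and at intervals up to 24 h. Plasma solvent-extracted and assayed by HPLC–UV; limit of quantitation 20 ng/mL.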

Rattus norvegicus [14] = species: Rattus norvegicus; assay: Percent of non high density lipoprotein cholesterol was measured in cholesterol fed rat by using aqueous vehicle; type: functional
Outline: (§4)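 Chronic PCC rat screen with drug and PCC diet given together for 7 days. Compound dosed either in an aqueous carboxymethylcellulose vehicle (PCC-CMC) or in an oleic acid vehicle (PCC-OA). Change in plasma non-HDL-C measured.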

Rattus norvegicus [15] = species: Rattus norvegicus; assay: Percent of non high density lipoprotein cholesterol was measured in cholesterol fed rat by using oleic acid vehicle; type: functional; outline: as §4
Oryctolagus cuniculus [16] = assay: Plasma drug levels at the dose of 25 mg/kg in rabbit; type: functional, organism-based; parameters: dose 25 mg/kg; outline: as §3

| SMILES | pIC50 [1] | Delta TC (Rattus norvegicus [2]) [%] | Delta TC (Rattus norvegicus [3]) [%] | other results |
| --- | --- | --- | --- | --- |
| CCCCCCCCCCCCCCCCCCOC(=O)C(C(=O)Nc1c(C(C)C)cccc1C(C)C)c1ccccc1 (stereo unspecified) | 6.70 | -25 |  |  |
| CCCCCCCCCCCCC(C)OC(=O)C(C)(C)C(=O)Nc1c(C(C)C)cccc1C(C)C (stereo unspecified) | 7.68 |  |  |  |
| CCCCCCCCCCCCC(C)OC(=O)C(C(=O)Nc1c(OC)cc(OC)cc1OC)c1ccccc1 (stereo unspecified) | 7.52 | -59 | -48 | Of HDL-C (Rattus norvegicus [4]): 272%; Of non-HDL-C (Rattus norvegicus [5]): -85% |
| CCOC(=O)C(C)(C)C(=O)Nc1c(C(C)C)cccc1C(C)C | < 6.00 | -24 |  |  |
| CCCCCCCOC(=O)C(C(=O)Nc1c(C(C)C)cccc1C(C)C)c1ccccc1 (stereo unspecified) | 7.30 | -71 | -47 | Of HDL-C (Rattus norvegicus [6]): 2%; Of non-HDL-C (Rattus norvegicus [7]): -21% |
| CCCOC(=O)C(C(=O)Nc1c(C(C)C)cccc1C(C)C)c1ccccc1 (stereo unspecified) | < 6.00 | -20 |  |  |
| CCOC(=O)C(F)C(=O)Nc1c(C(C)C)cccc1C(C)C (stereo unspecified) | < 6.00 | 1 |  |  |
| CCCCCCCCCCCCCCC(C)(C)OC(=O)C(C(=O)Nc1c(C(C)C)cccc1C(C)C)c1ccccc1 (stereo unspecified) | 7.14 | -37 |  |  |
| CCCCCCCCCCCCCCOC(=O)C(C(=O)Nc1c(C(C)C)cccc1C(C)C)c1ccccc1 (stereo unspecified) | 7.80 | -49 |  | Of HDL-C (Rattus norvegicus [4]): 28%; Of non-HDL-C (Rattus norvegicus [5]): -57% |
| CCCCCCCCCCC(C)OC(=O)C(C(=O)Nc1c(C(C)C)cccc1C(C)C)c1ccccc1 (stereo unspecified) | 7.89 | -37 |  | Of HDL-C (Rattus norvegicus [4]): 97%; Of non-HDL-C (Rattus norvegicus [5]): -64% |
| CCCCCCCCCCCCCCCCOC(=O)C(C(=O)Nc1c(C(C)C)cccc1C(C)C)c1ccccc1 (stereo unspecified) |  | -26 |  |  |
| CCCCCCCCOC(=O)C(C(=O)Nc1c(C(C)C)cccc1C(C)C)c1ccccc1 (stereo unspecified) |  | -56 | -46 |  |
| CCCCCC(C)OC(=O)C(C(=O)Nc1c(C(C)C)cccc1C(C)C)c1ccccc1 (stereo unspecified) | 7.40 | -67 | -61 | Delta non HDL-C (Rattus norvegicus [7]): -18%; Delta HDL-C (Rattus norvegicus [8]): -1% |
| CCCCCCCCCCOC(=O)C(C(=O)Nc1c(C(C)C)cccc1C(C)C)c1ccccc1 (stereo unspecified) | 7.89 | -58 | -27 | Of HDL-C (Rattus norvegicus [6]): -5%; Of non-HDL-C (Rattus norvegicus [7]): 21% |
| CCCCC(C)(C)OC(=O)C(C(=O)Nc1c(C(C)C)cccc1C(C)C)c1ccccc1 (stereo unspecified) |  | -72 | -65 |  |
| CCCCCCCCCCCCOC(=O)C(C(=O)Nc1c(C(C)C)cc(C(C)C)cc1C(C)C)c1ccccc1 (stereo unspecified) | 7.25 | -21 |  |  |
| CCCCCCCCCOC(=O)C(C(=O)Nc1c(C(C)C)cccc1C(C)C)c1ccccc1 (stereo unspecified) | 7.92 | -67 | -53 |  |
| CCCCCCCCCCCCC(C)(C)OC(=O)C(C(=O)Nc1c(OC)cc(OC)cc1OC)c1ccccc1 (stereo unspecified) | 7.70 |  |  |  |
| CCCCCCCCCCCCOC(=O)C(C(=O)Nc1c(C(C)C)cc(C(C)C)cc1C(C)C)c1ccccn1 (stereo unspecified) | 6.74 | -9 |  |  |
| CCCCCCCCCCCCOC(=O)C(C(=O)Nc1c(OC)cc(OC)cc1OC)c1ccccc1 (stereo unspecified) |  | -51 | -51 | Of HDL-C (Rattus norvegicus [4]): 127%; Of non-HDL-C (Rattus norvegicus [5]): -71% |
| CCOC(=O)C(C(=O)Nc1c(C(C)C)cccc1C(C)C)c1ccccc1 (stereo unspecified) | < 5.30 | -23 |  |  |
| CCCCCCCCCCCCOC(=O)C(C(=O)Nc1c(C(C)C)cccc1C(C)C)c1ccccc1 (stereo unspecified) | 8.00 | -63 | -29 | inhibition [9]: 99%; TC (Rattus norvegicus [10]): -29%; inhibition [11]: 100%; TC (Rattus norvegicus [12]): -63%; Of HDL-C (Rattus norvegicus [4]): 148%; Of non-HDL-C (Rattus norvegicus [5]): -80%; Plasma level (Oryctolagus cuniculus [13]): 140 ng/mL; Non-HDL-C (Rattus norvegicus [14]): -54%; Non-HDL-C (Rattus norvegicus [15]): -54%; Plasma level (Oryctolagus cuniculus [16]): 131 ng/mL |
| CCCCCCCCCCCCC(C)(C)OC(=O)C(C(=O)Nc1c(C(C)C)cccc1C(C)C)c1ccccc1 (stereo unspecified) | 7.92 | -26 |  |  |
| CCCCCCCCCCCCOC(=O)C(F)C(=O)Nc1c(C(C)C)cccc1C(C)C (stereo unspecified) | 7.49 | -36 |  |  |
| CCCCCCCCCCCCOC(=O)C(C(=O)Nc1c(C(C)C)cccc1C(C)C)c1ccccn1 (stereo unspecified) | 8.10 | -43 |  |  |
| CCCCCCCCCCCCC(C)OC(=O)C(C(=O)Nc1c(C(C)C)cccc1C(C)C)c1ccccc1 (stereo unspecified) |  | -61 | -46 | Of HDL-C (Rattus norvegicus [4]): 215%; Of non-HDL-C (Rattus norvegicus [5]): -75% |
